The values that follow come from ChEMBL document CHEMBL4622841, “Structural modifications of indolinones bearing a pyrrole moiety and discovery of a multi-kinase inhibitor with potent antitumor activity” (Bioorg Med Chem, 2020).

Series [1] has as its target Platelet-derived growth factor receptor beta (Homo sapiens, UniProt P09619). Description: Inhibition of N-terminal GST-fused human PDGFRbeta cytoplasmic domain (557 to 1106 (end) residues) expressed in baculovirus expression system using FAM-labeled peptide and ATP as substrate preincubated for 10 mins followed by substrate addition measured after 1 hr by mobility shift assay.

Series [2] can be described thus: Intrinsic clearance in human liver microsomes. Type of series: ADME, Microsome. The following applies: read-out: CLH.
Series [3] in a line: Inhibition of N-terminal GST-tagged human recombinant PDGFRalpha D842I mutant expressed in baculovirus-infected Sf9 cells using FAM-labeled peptide and ATP as substrate preincubated for 10 mins followed by substrate addition measured after 1 hr by mobility shift assay.
In series [4] the target is Cyclin-dependent kinase 2 (Homo sapiens, UniProt P24941). Description: Inhibition of CDK2 (unknown origin) using FAM-labeled peptide and ATP as substrate preincubated for 10 mins followed by substrate addition measured after 1 hr by mobility shift assay.
The target of series [5] is Tyrosine-protein kinase Lyn (Homo sapiens, UniProt P07948). Description: Inhibition of LYN (unknown origin) using FAM-labeled peptide and ATP as substrate preincubated for 10 mins followed by substrate addition measured after 1 hr by mobility shift assay.
Tyrosine-protein kinase Lyn, sequence (P07948 whole entry): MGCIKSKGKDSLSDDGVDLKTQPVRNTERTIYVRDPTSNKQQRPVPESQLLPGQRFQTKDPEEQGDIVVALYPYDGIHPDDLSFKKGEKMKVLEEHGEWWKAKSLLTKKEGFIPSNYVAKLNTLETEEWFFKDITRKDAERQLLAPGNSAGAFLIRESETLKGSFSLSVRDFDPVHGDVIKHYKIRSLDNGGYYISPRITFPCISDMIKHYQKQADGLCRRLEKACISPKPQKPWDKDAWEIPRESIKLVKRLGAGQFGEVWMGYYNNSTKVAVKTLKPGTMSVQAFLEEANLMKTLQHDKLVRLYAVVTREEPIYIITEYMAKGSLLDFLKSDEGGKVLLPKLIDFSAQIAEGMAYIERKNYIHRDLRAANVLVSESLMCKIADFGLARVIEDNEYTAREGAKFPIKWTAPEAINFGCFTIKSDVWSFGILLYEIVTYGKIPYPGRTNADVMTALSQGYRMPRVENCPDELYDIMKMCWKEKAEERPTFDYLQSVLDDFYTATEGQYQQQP
Series [6] can be described thus: Half life in human liver microsomes. It counts as ADME, Microsome. A general note: Liver microsomes are a subcellular fraction often used to study metabolism.
A short description of series [7]: Inhibition of GST-tagged human recombinant VEGFR3 cytoplasmic domain (800 to 1297 residues) Q890H/V1128L/H1146R mutant expressed in baculovirus expression system using FAM-labeled peptide and ATP as substrate preincubated for 10 mins followed by substrate addition measured after 1 hr by mobility shift assay.
A short description of series [8]: Toxicity in nu/nu mouse xenografted with human HT-29 cells assessed as effect on body weight at 100 mg/kg, po qd for 18 days. It counts as organism-based. The following applies: in vivo, 432 h. A digest of the protocol: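 Female nu/nu mice, 4–6 weeks old, implanted subcutaneously in the right flank with HT-29 cells (2×10⁶/mL). Once tumours reached 200 mm³, mice randomised to groups (n = 6) and dosed orally once daily at 100 mg/kg for 18 days. Body weight monitored during treatment. Results given as mean ± SD.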
In general terms: Xenograft models place foreign cells or tissue in a host animal.

For another series, the system named is HT-29. Description: Antitumor activity against human HT-29 cells xenografted in nu/nu mouse assessed as tumour growth inhibition at 100 mg/kg, po qd for 18 days and measured twice per week by vernier caliper method. Type of series: functional. The settings on record: HT-29, po, 432 h, read-out: TGI.
The target in series [9] is Vascular endothelial growth factor receptor 2 (Homo sapiens, UniProt P35968). Description: Inhibition of N-terminal GST fused human VEGFR2 cytoplasmic domain (790 to 1356 (end) residues) expressed in baculovirus expression system using FAM-labeled peptide and ATP as substrate preincubated for 10 mins followed by substrate addition measured after 1 hr by mobility shift assay.
Vascular endothelial growth factor receptor 2, sequence (P35968 whole entry, the tested form may be a part): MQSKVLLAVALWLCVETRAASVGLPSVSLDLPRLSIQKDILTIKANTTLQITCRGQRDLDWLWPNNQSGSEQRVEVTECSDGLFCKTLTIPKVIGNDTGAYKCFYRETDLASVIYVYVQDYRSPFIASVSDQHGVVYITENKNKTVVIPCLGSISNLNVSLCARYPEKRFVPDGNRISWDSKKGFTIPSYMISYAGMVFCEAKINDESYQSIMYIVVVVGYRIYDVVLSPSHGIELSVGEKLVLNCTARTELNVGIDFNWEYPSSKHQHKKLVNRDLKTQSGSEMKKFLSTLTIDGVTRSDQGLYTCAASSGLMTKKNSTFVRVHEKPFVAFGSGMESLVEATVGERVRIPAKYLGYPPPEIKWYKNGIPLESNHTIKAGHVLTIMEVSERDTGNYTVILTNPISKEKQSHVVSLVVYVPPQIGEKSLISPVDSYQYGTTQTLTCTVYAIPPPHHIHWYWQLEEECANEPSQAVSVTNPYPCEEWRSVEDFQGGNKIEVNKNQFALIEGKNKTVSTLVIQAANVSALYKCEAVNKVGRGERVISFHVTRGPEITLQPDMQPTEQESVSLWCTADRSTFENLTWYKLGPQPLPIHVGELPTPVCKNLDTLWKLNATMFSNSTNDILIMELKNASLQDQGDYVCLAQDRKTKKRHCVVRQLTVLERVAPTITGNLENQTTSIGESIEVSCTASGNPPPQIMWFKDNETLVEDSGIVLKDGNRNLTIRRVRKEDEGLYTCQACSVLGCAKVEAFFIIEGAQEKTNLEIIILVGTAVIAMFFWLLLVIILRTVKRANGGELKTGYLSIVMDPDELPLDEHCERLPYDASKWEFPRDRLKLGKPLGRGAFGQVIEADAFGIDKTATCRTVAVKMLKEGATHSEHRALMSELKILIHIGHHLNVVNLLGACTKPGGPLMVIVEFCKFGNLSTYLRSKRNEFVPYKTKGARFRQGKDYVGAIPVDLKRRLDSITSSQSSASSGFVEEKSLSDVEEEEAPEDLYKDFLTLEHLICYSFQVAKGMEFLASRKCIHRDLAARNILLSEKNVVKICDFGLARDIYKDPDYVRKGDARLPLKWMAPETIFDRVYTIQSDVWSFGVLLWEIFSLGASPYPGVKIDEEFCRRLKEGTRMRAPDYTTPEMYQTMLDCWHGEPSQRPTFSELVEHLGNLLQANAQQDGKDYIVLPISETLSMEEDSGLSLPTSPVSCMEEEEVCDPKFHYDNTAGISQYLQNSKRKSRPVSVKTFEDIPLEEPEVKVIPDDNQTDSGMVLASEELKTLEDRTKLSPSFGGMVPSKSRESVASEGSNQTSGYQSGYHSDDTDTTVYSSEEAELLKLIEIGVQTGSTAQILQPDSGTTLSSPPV

Platelet-derived growth factor receptor beta, sequence (P09619 whole entry, the tested form may be a part): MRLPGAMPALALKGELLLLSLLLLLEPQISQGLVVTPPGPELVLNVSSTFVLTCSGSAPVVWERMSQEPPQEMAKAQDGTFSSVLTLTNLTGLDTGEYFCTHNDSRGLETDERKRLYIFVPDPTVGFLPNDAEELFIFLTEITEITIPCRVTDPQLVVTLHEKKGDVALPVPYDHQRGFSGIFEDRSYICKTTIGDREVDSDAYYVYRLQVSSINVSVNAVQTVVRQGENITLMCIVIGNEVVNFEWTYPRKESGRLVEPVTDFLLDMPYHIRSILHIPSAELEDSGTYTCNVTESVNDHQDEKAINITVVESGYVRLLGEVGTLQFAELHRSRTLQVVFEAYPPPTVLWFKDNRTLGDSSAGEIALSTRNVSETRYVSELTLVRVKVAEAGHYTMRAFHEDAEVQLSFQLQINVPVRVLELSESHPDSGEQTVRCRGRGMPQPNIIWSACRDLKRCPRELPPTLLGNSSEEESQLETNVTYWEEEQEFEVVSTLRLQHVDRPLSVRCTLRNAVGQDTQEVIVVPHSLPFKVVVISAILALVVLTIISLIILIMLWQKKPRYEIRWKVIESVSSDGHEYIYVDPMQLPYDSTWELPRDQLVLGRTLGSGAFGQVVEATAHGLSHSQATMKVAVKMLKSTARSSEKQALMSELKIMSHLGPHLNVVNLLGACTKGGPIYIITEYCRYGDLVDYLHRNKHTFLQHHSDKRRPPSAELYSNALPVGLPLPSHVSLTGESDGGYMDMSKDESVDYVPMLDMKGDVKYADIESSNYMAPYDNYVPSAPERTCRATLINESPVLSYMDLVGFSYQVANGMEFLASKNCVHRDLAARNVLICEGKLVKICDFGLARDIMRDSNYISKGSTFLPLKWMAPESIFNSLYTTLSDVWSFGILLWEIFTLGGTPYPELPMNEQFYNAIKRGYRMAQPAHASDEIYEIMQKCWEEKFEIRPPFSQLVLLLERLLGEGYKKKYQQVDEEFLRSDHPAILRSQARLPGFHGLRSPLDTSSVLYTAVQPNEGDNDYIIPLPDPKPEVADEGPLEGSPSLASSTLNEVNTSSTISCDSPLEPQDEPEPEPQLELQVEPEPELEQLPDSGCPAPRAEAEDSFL

Broadly, the IC50 is the concentration needed to halve the response being measured. Turning to `COC(=O)c1ccc2c(c1)NC(=O)/C2=C(\Nc1ccc(-n2cccc2CN(C)C)cc1)c1ccccc1`, the IC50 in series [1] was 11 nM. For the compound `COC(=O)c1ccc2c(c1)NC(=O)/C2=C(\Nc1ccc(-n2c(C)ccc2CN2CCOCC2)cc1)c1ccccc1`, in series [1], the IC50 worked out at 37 nM.

For orientation: half-life means the time in which the quantity being followed falls by half. On to `COC(=O)c1ccc2c(c1)NC(=O)/C2=C(\Nc1ccc(N(C)C(=O)CN2CCN(C)CC2)cc1)c1ccccc1` [NINTEDANIB], for which, in series [2], the CLint scaled came to 63.5 mL/min/kg. The IC50 in [3] was 1.9 nM; in series [4], more than 1000 nM; in series [5] it was 55 nM; in [7], 3 nM. In [6], this compound displayed a half-life of 27.4 min. Also, in series [8], the Activity result is “Non-Toxic”. For the same compound, in the series with HT-29, the inhibition in vivo at 100 mg/kg stood at 44.3%. For `COC(=O)c1ccc2c(c1)NC(=O)/C2=C(\Nc1ccc(-n2cccc2CN2CCN(C)CC2)nc1)c1ccccc1`, in series [1], the IC50 was found to be 114 nM. Regarding `COC(=O)c1ccc2c(c1)NC(=O)/C2=C(\Nc1ccc(-n2c(C)ccc2CN2CCN(C)CC2)nc1)c1ccccc1`, in series [1], the IC50 turned out to be 123 nM. `COC(=O)c1ccc2c(c1)NC(=O)/C2=C(\Nc1cnc(-n2cccc2CN(C)C)c(C)c1)c1ccccc1`: the IC50 in series [1] is 71 nM; in series [9], more than 1000 nM. `COC(=O)c1ccc2c(c1)NC(=O)/C2=C(\Nc1ccc(-n2cccc2CN2CCN(C)CC2)cc1)c1ccccc1`: in series [1], the IC50 is 55 nM. Take `COC(=O)c1ccc2c(c1)NC(=O)/C2=C(\Nc1ccc(-n2c(C)ccc2CN(C)C)nc1)c1ccccc1`: in [1], the IC50 was 32 nM. `COC(=O)c1ccc2c(c1)NC(=O)/C2=C(\Nc1ccc(-n2c(C)ccc2CN(C)C)cc1)c1ccccc1`: the IC50 in series [1] came to 45.3 nM. Turning to `COC(=O)c1ccc2c(c1)NC(=O)/C2=C(\Nc1ccc(-n2cccc2CN(C)C)c(C)c1)c1ccccc1`, in series [1], the IC50 stood at 31 nM. For the compound `COC(=O)c1ccc2c(c1)NC(=O)/C2=C(\Nc1ccc(-n2cccc2CN2CCN(C)CC2)c(C)c1)c1ccccc1`, the IC50 in series [1] came to 206 nM. Still for that read-out and setting: for `COC(=O)c1ccc2c(c1)NC(=O)/C2=C(\Nc1ccc(-n2cccc2CN(C)C)nc1)c1ccccc1` the value was 26 nM. For the compound `COC(=O)c1ccc2c(c1)NC(=O)/C2=C(\Nc1cnc(-n2cccc2CN2CCN(C)CC2)c(C)c1)c1ccccc1`, the IC50 is more than 300 nM in series [1] and more than 1000 nM in series [9]. For the compound `CCN(CC)Cc1ccc(C)n1-c1ccc(N/C(=C2\C(=O)Nc3cc(C(=O)OC)ccc32)c2ccccc2)cc1`, the half-maximal inhibitory concentration (IC50) in [1] came out at 23.8 nM.
